Test [1] concerns cellular cAMP levels, MEF cells. In words: cAMP-Glo Assay in MEF cells. The format is cell-based, mouse. The conditions noted are these: 6 hrs 500 μM 18:1, no Iso/IBMX. A digest of the protocol: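 MEFs in DMEM/10% FBS given 2% fatty-acid-free BSA or 500 μM 18:1–BSA complex for 6 or 16 h. Then washed and switched to serum-free DMEM with DMSO or 20 μM isoproterenol/500 μM IBMX for 20 min. cAMP-Glo steps at room temperature: lysis 15 min, detection solution 20 min, Kinase-Glo 10 min. n=12–16.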

The test system of test [2] is PGC-1α activity, mouse L-cells. Put plainly: PGC-1α luciferase reporter assay in L-cells. In kind it is cell-based. The conditions noted are these: Plin5 knockout L-cells. For orientation: Reporter assays use an easily measured gene product as a stand-in for the process of interest.
Test [3] concerns the target T1, SIRT1 (Homo sapiens, UniProt Q96EB6).
T1 sequence (Q96EB6 1-747): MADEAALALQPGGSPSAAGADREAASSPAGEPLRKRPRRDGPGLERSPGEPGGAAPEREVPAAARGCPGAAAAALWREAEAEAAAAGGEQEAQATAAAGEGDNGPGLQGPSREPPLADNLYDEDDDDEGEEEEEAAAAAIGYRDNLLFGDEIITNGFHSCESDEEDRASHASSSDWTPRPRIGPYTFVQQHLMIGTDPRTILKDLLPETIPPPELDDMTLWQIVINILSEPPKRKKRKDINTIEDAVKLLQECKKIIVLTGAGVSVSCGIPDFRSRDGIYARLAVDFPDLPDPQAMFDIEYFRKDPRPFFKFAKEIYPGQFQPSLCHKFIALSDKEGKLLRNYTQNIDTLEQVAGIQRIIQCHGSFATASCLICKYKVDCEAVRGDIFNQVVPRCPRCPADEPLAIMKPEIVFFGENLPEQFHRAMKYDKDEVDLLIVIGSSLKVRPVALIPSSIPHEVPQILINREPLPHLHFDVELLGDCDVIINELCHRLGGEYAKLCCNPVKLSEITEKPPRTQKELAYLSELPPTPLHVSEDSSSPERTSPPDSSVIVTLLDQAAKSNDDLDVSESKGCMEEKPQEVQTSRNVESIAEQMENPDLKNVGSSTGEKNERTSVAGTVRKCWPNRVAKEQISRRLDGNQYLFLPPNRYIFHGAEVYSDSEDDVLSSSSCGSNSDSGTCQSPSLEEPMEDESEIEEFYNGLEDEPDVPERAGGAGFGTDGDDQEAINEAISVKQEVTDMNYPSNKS
In words: Intrinsic tryptophan fluorescence quenching binding assay, SIRT1.

Another test concerns the target T2, PLIN5-pM (Mus musculus, UniProt Q8BVZ1, S155E).
T2 sequence (Q8BVZ1 1-463 S155E): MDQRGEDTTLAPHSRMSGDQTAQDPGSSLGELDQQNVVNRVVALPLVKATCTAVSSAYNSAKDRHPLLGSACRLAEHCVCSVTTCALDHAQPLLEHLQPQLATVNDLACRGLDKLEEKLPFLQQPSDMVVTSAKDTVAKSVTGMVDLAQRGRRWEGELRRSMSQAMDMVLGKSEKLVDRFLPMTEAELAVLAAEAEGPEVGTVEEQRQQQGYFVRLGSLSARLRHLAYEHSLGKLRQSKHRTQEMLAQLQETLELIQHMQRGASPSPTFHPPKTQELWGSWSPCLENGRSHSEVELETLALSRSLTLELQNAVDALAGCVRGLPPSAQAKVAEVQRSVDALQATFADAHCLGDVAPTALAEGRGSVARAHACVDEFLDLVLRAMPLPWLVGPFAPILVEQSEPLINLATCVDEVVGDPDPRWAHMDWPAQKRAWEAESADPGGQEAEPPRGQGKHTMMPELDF
Put plainly: Circular dichroic analysis of PLIN5-pM with ligand. The arrangement: species or system murine. Conditions: addition of ligand. A digest of the protocol:
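Far-UV CD spectra of the PLIN5 phospho-mutants in 10 mM NaH2PO4, pH 7.5, with 10 mM NaCl, with and without ligand. Run at 25°C in a 1 mm path cuvette. Ligand incubated 2–5 min before each scan. Each spectrum is the average of ten scans, repeated in triplicate.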

Another test addresses T3, PLIN5-pM (S155E) (Mus musculus, UniProt Q8BVZ1, S155E).
T3 sequence (Q8BVZ1 1-463 S155E): T2 sequence (Q8BVZ1 1-463 S155E)
Put plainly: Tryptophan fluorescence quenching binding assay, PLIN5-pM. The arrangement: species or system murine.

In test [4] the test system is PGC-1α activity, primary hepatocytes. In words: PGC-1α luciferase reporter assay in primary hepatocytes. Conditions: hepatocytes preloaded with fatty acid. The format is cell-based, mouse.
A further test deals with PGC-1α activity, MEFs. In words: PGC-1α luciferase reporter assay in MEFs. In kind it is cell-based, mouse.
For test [5], the target named is T1, SIRT1. In words: Circular dichroic analysis of SIRT1 secondary structure with ligand. Conditions: with ligand; 23% without ligand.

The source of these data is publication PMC7036014 (Molecular cell, 2019).

Each structure is given as a SMILES string.

In the case of `CCCCCCCC/C=C\CCCCCCCC(=O)O` [18:1, oleic acid], the “cellular cAMP levels, acute exposure” value in test [1] is on record as “increased”. Further, the “regulation of PGC-1α activity in L-Cells lacking Plin5” value in test [2] is reported as “PLIN5 was required”. Besides, the results for the Kd at SIRT1 [3] and at PLIN5-pM (S155E) were 81 ± 9 nM and 36 ± 8 nM, respectively. Also, the “shape of the CD spectrum of PLIN5-pM” value on PLIN5-pM is given as “robustly altered”. Besides, at PLIN5-pM (S155E) (PLIN5-pM vs comparator), the “increase in binding affinity of PLIN5-pM” value was 2.4 fold. Further, the “PGC-1α activity response to cAMP and protein overexpression” value in test [4] is listed as “further enhanced”. Further, the “basal PGC-1α activity, acute exposure” value in the test on PGC-1α activity, MEFs (6 hrs, 500 μM 18:1) is “increased”. Further, the “requirement of PKA-stimulated lipolysis for activation of PGC-1α” value in the test on PGC-1α activity, MEFs (PKA or ATGL inhibitors) is recorded as “required”. Also, the “regulation of PGC-1α activity in MEFs lacking Sirt1” value in the test with PGC-1α activity, MEFs (Sirt1 knockout MEFs) is “SIRT1 was required”. The “activation of PGC-1α in Sirt1 knockout cells rescued with GFP tagged human Sirt1” value in the test with PGC-1α activity, MEFs (Sirt1 knockout MEFs + human Sirt1) is listed as “restored”. In the test on PGC-1α activity, MEFs (acute and overnight loading vs non-loaded cells, isoproterenol/IBMX), the “PGC-1α activity upon stimulation of β-adrenergic signaling” value is recorded as “enhanced”. In the test with PGC-1α activity, MEFs (vs non-loaded or 18:0/16:0 loaded cells), the “PGC-1α activity with cAMP, individual fatty acid loading” value is on record as “synergized with cAMP”. The “α-helical content of SIRT1” value on SIRT1 [5] came to 28.6%.

As a reminder, the Kd is the constant that tells how readily two partners part at equilibrium. High values mean a looser complex, low ones a tighter complex.
